Test results as given in ChEMBL document CHEMBL1135464, “3-Aryl-2-quinolone derivatives: synthesis and characterization of in vitro and in vivo antitumor effects with emphasis on a new therapeutical target connected with cell migration” (J Med Chem, 2002).

Columns and labels:
[1] = test system: Mus musculus; assay: Evaluated in vivo for maximum tolerated dose (MTD/2) using MXT mouse mammary adenocarcinoma model; format: functional
Procedure, shortened: (§1)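 MXT-HS hormone-sensitive mammary adenocarcinoma maintained by monthly s.c. transplantation in 6-week-old female B6D2F1 mice. Doses are set as fractions of the MTD. Drugs given i.p.; ETO and DOX 9 times, the quinolone 20 times. Nine mice per group. Tumor area (mm2) is the product of the two largest perpendicular caliper diameters, measured weekly. Mean ± SEM; Mann-Whitney test.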

[2] = test system: Mus musculus; assay: Evaluated in vivo for maximum tolerated dose (MTD/4) using MXT mouse mammary adenocarcinoma model; format: functional; procedure, shortened: as §1
[3] = test system: Mus musculus; assay: Evaluated in vivo for maximum tolerated dose (MTD/8) using MXT mouse mammary adenocarcinoma model; format: functional; procedure, shortened: as §1
[4] = test system: Mus musculus; assay: Evaluated in vivo for maximum tolerated dose (MTD16) using MXT mouse mammary adenocarcinoma model; format: functional; procedure, shortened: as §1
[5] = test system: PC-3; assay: Cytotoxicity against prostate cell line PC-3 using MTT colorimetric assay; format: functional, cell-based; details: Homo sapiens
Procedure, shortened: (§2)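 Human tumour lines from ATCC were grown at 37 °C in sealed dishes in MEM with 5% FCS. Cells were seeded at 40000 cells/mL in 96-well plates and left 24 h to plate. Each drug was then tested at six concentrations from 10^-5 to 10^-9 M. Growth was read by colorimetric MTT assay.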

[6] = test system: A-427; assay: Cytotoxicity against A-427 nonsmall lung cell line using MTT colorimetric assay; format: functional, cell-based; details: Homo sapiens; procedure, shortened: as §2
[7] = Evaluated in vivo for maximum tolerated dose and found to be nontoxic; format: ADME, organism-based
[8] = test system: LoVo; assay: Cytotoxicity measured on LoVo colon cell line using MTT colorimetric assay; format: functional, cell-based; details: Homo sapiens; procedure, shortened: as §2
[9] = test system: A549; assay: Cytotoxicity against A549 nonsmall lung cell line using MTT colorimetric assay; format: functional, cell-based; details: Homo sapiens; procedure, shortened: as §2
[10] = test system: A 172; assay: Cytotoxicity against A-172 glioblastomas using MTT colorimetric assay; format: functional, cell-based; details: Homo sapiens; procedure, shortened: as §2
[11] = test system: U373 MG; assay: Cytotoxicity against U-373 MG glioblastomas using MTT colorimetric assay; format: functional, cell-based, U-373MG ATCC; details: Homo sapiens; procedure, shortened: as §2
[12] = test system: T47D; assay: Cytotoxicity against Breast cancer cell line T-47D using MTT colorimetric assay; format: functional, cell-based; details: Homo sapiens; procedure, shortened: as §2
[13] = test system: U-87 MG; assay: Cytotoxicity against U-87 MG glioblastomas using MTT colorimetric assay; format: functional, cell-based, U-87MG ATCC; details: Homo sapiens; procedure, shortened: as §2
[14] = test system: J82; assay: Cytotoxicity against J82 bladder cell lines using MTT colorimetric assay at 1x 10 E-5; format: functional, cell-based; details: Homo sapiens; procedure, shortened: as §2
[15] = test system: T-24; assay: Cytotoxicity against T24 bladder cell lines using MTT colorimetric assay; format: functional, cell-based; details: Homo sapiens; procedure, shortened: as §2
[16] = test system: MCF7; assay: Cytotoxicity against Breast cancer cell line MCF-7 using MTT colorimetric assay; format: functional, cell-based; details: Homo sapiens; procedure, shortened: as §2
[17] = test system: HCT-15; assay: Cytotoxicity against HCT-15 colon cell line using MTT colorimetric assay; format: functional, cell-based; details: Homo sapiens; procedure, shortened: as §2
[18] = test system: A-427; assay: Cytotoxicity against A-427 nonsmall lung cell line using MTT colorimetric assay; NE is no effect at 1x 10 E-5; format: functional, cell-based, Homo sapiens; procedure, shortened: as §2
[19] = test system: T-24; assay: Cytotoxicity against T24 bladder cell lines using MTT colorimetric assay; NE is no effect at 1x 10 E-5; format: functional, cell-based, Homo sapiens; procedure, shortened: as §2
[20] = test system: T47D; assay: Cytotoxicity against Breast cancer cell line T-47D using MTT colorimetric assay; NE is no effect at 1x 10 E-5; format: functional, cell-based, Homo sapiens; procedure, shortened: as §2
[21] = test system: J82; assay: Cytotoxicity against J82 bladder cell lines using MTT colorimetric assay; NE is no effect at 1x 10 E-5; format: functional, cell-based, Homo sapiens; procedure, shortened: as §2
[22] = test system: U373 MG; assay: Cytotoxicity against U-373 MG glioblastomas using MTT colorimetric assay; NE is no effect at 1x 10 E-5; format: functional, cell-based, Homo sapiens; details: u-373mg atcc; procedure, shortened: as §2
[23] = test system: PC-3; assay: Cytotoxicity against prostate cell line PC-3 using MTT colorimetric assay; NE is no effect at 1x 10 E-5; format: functional, cell-based, Homo sapiens; procedure, shortened: as §2
[24] = test system: MCF7; assay: Cytotoxicity against Breast cancer cell line MCF-7 using MTT colorimetric assay; NE is no effect at 1x 10 E-5; format: functional, cell-based, Homo sapiens; procedure, shortened: as §2
[25] = test system: LoVo; assay: Cytotoxicity against LoVo colon cell line using MTT colorimetric assay; NE is no effect at 1x 10 E-5; format: functional, cell-based, Homo sapiens; procedure, shortened: as §2
[26] = test system: U-87 MG; assay: Cytotoxicity against U-87 MG glioblastomas using MTT colorimetric assay; NE is no effect at 1x 10 E-5; format: functional, cell-based, Homo sapiens; details: u-87mg atcc; procedure, shortened: as §2
[27] = test system: HCT-15; assay: Cytotoxicity against HCT-15 colon cell line using MTT colorimetric assay; NE is no effect at 1x 10 E-5; format: functional, cell-based, Homo sapiens; procedure, shortened: as §2
[28] = test system: A549; assay: Cytotoxicity against A549 nonsmall lung cell line using MTT colorimetric assay; NE is no effect at 1x 10 E-5; format: functional, cell-based, Homo sapiens; procedure, shortened: as §2
[29] = test system: A 172; assay: Cytotoxicity against A-172 glioblastomas using MTT colorimetric assay; NE is no effect at 1x 10 E-5; format: functional, cell-based, Homo sapiens; procedure, shortened: as §2
[30] = test system: J82; assay: Cytotoxicity against J82 bladder cell lines using MTT colorimetric assay; format: functional, cell-based; details: Homo sapiens; procedure, shortened: as §2
[31] = test system: T47D; assay: Cytotoxicity against Breast cancer cell line T-47D using MTT colorimetric assay at 1x 10 E-5; format: functional, cell-based; details: Homo sapiens; procedure, shortened: as §2
[32] = test system: Mus musculus; assay: Evaluated in vivo for maximum tolerated dose (MTD/4) using MXT mouse mammary adenocarcinoma model
[33] = test system: Mus musculus; assay: Evaluated in vivo for maximum tolerated dose (MTD/2) with Doxorubicin (DOX) using MXT mouse mammary adenocarcinoma model; format: functional; procedure, shortened: as §1
[34] = test system: Mus musculus; assay: Evaluated in vivo for maximum tolerated dose (MTD/4) with Doxorubicin (DOX) using MXT mouse mammary adenocarcinoma model; format: functional; procedure, shortened: as §1

| Structure (SMILES) | IC50 [5] | IC50 [6] | MTD [7] | IC50 [8] | IC50 [9] | IC50 [10] | IC50 [11] | IC50 [12] | IC50 [13] | IC50 [15] | IC50 [16] | IC50 [17] | IC50 [30] | other results |
| --- | --- | --- | --- | --- | --- | --- | --- | --- | --- | --- | --- | --- | --- | --- |
| COc1cccc2c1C(=O)c1c(O)c3c(c(O)c1C2=O)C[C@@](O)(C(=O)CO)C[C@@H]3O[C@H]1C[C@H](N)[C@H](O)[C@H](C)O1 [DOXORUBICIN] |  |  |  |  |  |  |  |  |  |  |  |  |  | MTD/2 [1]: 5 mg/kg; MTD/4 [2]: 2.5 mg/kg; MTD/8 [3]: 1.25 mg/kg; MTD/16 [4]: 0.63 mg/kg |
| COc1ccc(-c2cc3c(OC)cc(OC)cc3n(CCC(=O)OCc3ccccc3)c2=O)cc1 | > 10 µM | > 10 µM | 160 mg/kg | > 10 µM | > 10 µM | > 10 µM | > 10 µM | > 10 µM | > 10 µM | > 10 µM | > 10 µM | > 10 µM |  | IC50 [14]: > 10 µM |
| COc1ccc(-c2cc3c(OC)cc(OC)cc3n(CCCN(C)C)c2=O)cc1 |  |  | 160 mg/kg |  |  |  |  |  |  |  |  |  |  | IC50 [18]: No effect; IC50 [19]: No effect; IC50 [20]: No effect; IC50 [21]: No effect; IC50 [22]: No effect; IC50 [23]: No effect; IC50 [24]: No effect; IC50 [25]: No effect; IC50 [26]: No effect; IC50 [27]: No effect; IC50 [28]: No effect; IC50 [29]: No effect |
| COc1ccc(-c2cc3c(OC)ccc(OC)c3nc2O)cc1 | > 10 µM | > 10 µM | 160 mg/kg | > 10 µM | > 10 µM | > 10 µM | > 10 µM |  | > 10 µM | > 10 µM | > 10 µM | > 10 µM | > 10 µM | IC50 [31]: > 10 µM |
| COc1ccc(-c2cc3c(OC)cc(OC)cc3n(CCc3nnn[nH]3)c2=O)cc1 | > 10 µM | > 10 µM | 160 mg/kg | > 10 µM | > 10 µM | > 10 µM | > 10 µM | > 10 µM | > 10 µM | > 10 µM | > 10 µM | > 10 µM | > 10 µM | MTD/8 [32]: 20 mg/kg; MTD/2 [33]: 80 mg/kg; MTD/4 [34]: 40 mg/kg |
